Measurements pooled from the literature.
Lines come from different studies, so protocols differ.
CDK3 with cyclin E: Cyclin-dependent kinase 3, with cyclin E (CDK3, Homo sapiens, UniProt Q00526)
CDK3: Cyclin-dependent kinase 3 (CDK3, Homo sapiens, UniProt Q00526)
CDK3 with cyclin E1: Cyclin-dependent kinase 3, with cyclin E1 (CDK3, Homo sapiens, UniProt Q00526)

SMILES	target	read-out	mode	technique	concentration	quantity	value
O=C(Nc1cnn(-c2csc(C(=O)NC3COC3)c2)c1)Nc1ccccc1Cl	CDK3 with cyclin E	enzyme activity	inhibitor	–	5 µM	remaining activity	107%
O=C(NCc1ncc(C(F)(F)F)cc1Cl)c1ccc2c(c1)C1(CCS(=O)(=O)CC1)[C@@H](C1CC1)N2S(=O)(=O)c1ccc(F)cc1	CDK3	cell-free assay	–	competition with immobilised ligand	1 µM	remaining binding	41%
Cc1ccc(Nc2nccc(N(C)c3ccc4c(C)n(C)nc4c3)n2)cc1S(N)(=O)=O	CDK3 with cyclin E	enzyme activity	inhibitor	–	0.3 µM	inhibition	-4%
CO[C@@H](C)c1c(Nc2ccc([C@@H](N(C)C(=O)C3CCS(=O)(=O)CC3)C(F)(F)F)cc2)cnc2cc(Cl)nn12	CDK3	cell-free assay	–	competition with immobilised ligand	1 µM	remaining binding	88%
Nc1ncnc2occ(-c3ccc(NC(=O)Nc4cc(C(F)(F)F)ccc4F)cc3)c12	CDK3	cell-free assay	inhibitor	–	20 µM	remaining signal	0.05%
CC(C)c1ccc(NC(=O)c2cccs2)c(-c2nc3ccccc3[nH]c2=O)c1	CDK3 with cyclin E	enzyme activity	inhibitor	–	1 µM	activity vs control	109%
CC(C)(C)c1nc2c(s1)c1nc(N)ncc1c1ccc(NS(=O)(=O)c3c(F)cccc3F)c(F)c12	Cyclin-dependent kinase 3, with cyclin C (CDK3, Homo sapiens, UniProt Q00526)	enzyme activity	inhibitor	radiometric	1 µM	remaining activity	97%
Cc1sc(C(=O)NC2COC2)cc1-n1cc(NC(=O)Nc2c(F)cccc2Cl)cn1	Cyclin-dependent kinase 3, with cyclin E2 (CDK3, Homo sapiens, UniProt Q00526)	enzyme activity	inhibitor	–	10 µM	remaining activity	103%
CNC(=O)c1cc(Oc2ccc(NC(=O)Nc3ccc(Cl)c(C(F)(F)F)c3)cc2)ccn1	CDK3 with cyclin E	enzyme activity	inhibitor	–	0.3 µM	inhibition	-6%
COc1cccc(CNC(=O)c2nc3scc(COCc4ccc(C(=O)O)cc4)c3c(=O)[nH]2)c1	CDK3	cell-free assay	–	competition with immobilised ligand	1 µM	remaining binding	100%
CC(C)(O)[C@H]1CC[C@H](Nc2ccc3ncc(-c4cccc(C(F)(F)F)c4)n3n2)CC1	CDK3 with cyclin E	enzyme activity	inhibitor	–	1 µM	remaining activity	105%
CC(C)(C)c1nc(-c2cccc(NS(=O)(=O)c3c(F)cccc3F)c2F)c(-c2ccnc(N)n2)s1	CDK3 with cyclin E1	enzyme activity	inhibitor	radiometric	1 µM	remaining activity	103%
COc1cc(Cl)c(C(=O)N[C@@H](CN[C@H]2CC[C@@H](N)CC2)Cc2ccc(C#N)cc2)cc1-c1ccc(CN[C@H](C)c2ccc(C)cc2)o1	CDK3 with cyclin E	enzyme activity	inhibitor	–	1 µM	remaining activity	99%
Cc1cc(NC(=O)c2cccc(S(F)(F)(F)(F)F)c2)cc(-n2ccn3nc(-c4cccnc4)cc23)c1	CDK3	cell-free assay	–	competition with immobilised ligand	1 µM	remaining binding	100%
CCN(CC)CCNC(=O)c1c(C)[nH]c(/C=C2\C(=O)Nc3ccc(F)cc32)c1C	CDK3 with cyclin E	enzyme activity	inhibitor	–	10 µM	inhibition	41%
O=C1NC(=O)c2cc(Nc3ccc(F)cc3)c(Nc3ccc(F)cc3)cc21	CDK3 with cyclin E	cell-free assay	–	–	0.5 µM	remaining signal	98.9%
Cc1ccc(C(=O)Nc2ccc(CN3CCN(C)CC3)c(C(F)(F)F)c2)cc1C#Cc1cnc2cccnn12	CDK3	enzyme activity	inhibitor	–	23.5 nM	remaining activity	95%
NS(=O)(=O)c1cc(NC(=O)Cc2ccccc2)ccc1Oc1cccc(Cl)c1	CDK3	cell-free assay	–	competition with immobilised ligand	1 µM	remaining binding	92%
O=C(Nc1cnn(-c2csc(C(=O)NC3COC3)c2)c1)Nc1c(F)cccc1Cl	CDK3 with cyclin E	enzyme activity	inhibitor	–	5 µM	remaining activity	92.2%
O=C1Nc2ccc(Cl)cc2C1=Cc1cc(Cl)c(O)c(Cl)c1	CDK3 with cyclin E	cell-free assay	–	–	0.5 µM	remaining signal	85.4%
NS(=O)(=O)c1cc(NC(=O)C2(c3ccccc3Cl)CC2)ccc1Oc1cccc(Cl)c1	CDK3	cell-free assay	–	competition with immobilised ligand	1 µM	remaining binding	90%
Cc1ccc(NC(=O)c2ccc(C)c(C(F)(F)F)c2)cc1C#Cc1nn(C2CCC(O)CC2)c2ncnc(N)c12 (stereo not drawn)	CDK3 with cyclin E	cell-free assay	–	–	10 µM	remaining signal	93%
CCCCN(CCCC)C(=O)CN1C[C@H](c2cc(OC)c3c(c2)OCO3)[C@@H](C(=O)O)[C@@H]1CC(C)(C)CCC	CDK3	cell-free assay	–	competition with immobilised ligand	1 µM	remaining binding	100%
CS(=O)(=O)Nc1cccc(-c2csc(NC(=O)CSc3nc4nccnc4c(=O)n3CCc3ccccc3)n2)c1	CDK3 with cyclin E1	enzyme activity	inhibitor	–	10 µM	inhibition	2%
